The target in one series is DNA gyrase (Escherichia coli, UniProt P0AES4+P0AES6). The experiment in a line: Inhibition of Escherichia coli GyrB A2B2 subunits assessed reduction in DNA supercoiling activity by malachite green dye based by spectrophotometry. It is filed as protein-complex assay. In a few lines:
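Inhibition was measured as loss of ATPase activity of the E. coli GyrB enzyme and reported as IC50.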

The next series deals with Enterococcus faecalis. The experiment in a line: Antibacterial activity against Enterococcus faecalis ATCC 29212 incubated for 24 hrs by broth microdilution method. Conditions: ATCC 29212, 24 h. It is filed as functional. A general note: In broth dilution the organism is exposed to a series of concentrations in liquid medium.
For a further series, the system named is Staphylococcus aureus. The experiment in a line: Antibacterial activity against Staphylococcus aureus ATCC 29213 incubated for 24 hrs by broth microdilution method. In kind it is functional. As to conditions: ATCC 29213, 24 h.
For the next series, the system named is Streptococcus pyogenes. The experiment in a line: Antibacterial activity against Streptococcus pyogenes ATCC 51339 incubated for 24 hrs by broth microdilution method. In kind it is functional. Conditions: ATCC 51339, 24 h.
In a further series the test system is Haemophilus influenzae. In words: Antibacterial activity against Haemophilus influenzae ATCC 49247 incubated for 24 hrs by broth microdilution method. It is filed as functional. Conditions: ATCC 49247, 24 h.
Series [1] can be described thus: Retention time of the compound by HPLC method. In kind it is physicochemical.

These results are taken from ChEMBL document CHEMBL3351278, “Pyridine-3-carboxamide-6-yl-ureas as novel inhibitors of bacterial DNA gyrase: structure based design, synthesis, SAR and antimicrobial activity” (Eur J Med Chem, 2014).

What is called IC50 is the concentration at which inhibition is half-maximal.

Converted amounts (≈) assume the structure as drawn.

On to `CCNC(=O)Nc1nc2cc(-c3cccnc3)cc(-c3ccccn3)c2s1`, for which the IC50 against DNA gyrase was < 0.75 µM. The MIC in the series with Enterococcus faecalis is < 0.25 µg/mL.

`CCNC(=O)Nc1ccc(C(=O)Nc2nccs2)cn1`: on DNA gyrase, the IC50 was found to be 0.42 µM. In addition, the MIC against Staphylococcus aureus, against Enterococcus faecalis, with Streptococcus pyogenes and against Haemophilus influenzae was > 64 µg/mL in each case. This compound also returned a Retention_time in series [1] of 1.52 min.

As to `CCNC(=O)Nc1ccc(C(=O)Nc2ncc(C(=O)O)s2)cn1`, the IC50 against DNA gyrase came out at 0.96 µM. Further, the MIC against Staphylococcus aureus, in the series on Enterococcus faecalis, in the series with Streptococcus pyogenes and in the series with Haemophilus influenzae was > 64 µg/mL in each case. The compound also returned a Retention_time in series [1] of 1.43 min.

`CCNC(=O)Nc1ccc(C(=O)NC2CCCCC2)cn1` came in with an IC50 against DNA gyrase of 23.1 µM. The MIC against Staphylococcus aureus, in the series on Enterococcus faecalis, with Streptococcus pyogenes and against Haemophilus influenzae was > 64 µg/mL throughout. The same compound yielded a Retention_time in series [1] of 1.67 min.

Regarding `CCNC(=O)Nc1cc(Nc2cccc(C)c2)c(C(=O)Nc2cccc(C)c2)cn1`, the IC50 at DNA gyrase is 0.099 µM. In addition, the MIC in the series on Staphylococcus aureus was 1 µg/mL (≈ 2.48 µM); against Enterococcus faecalis, 0.5 µg/mL (≈ 1.24 µM); in the series on Streptococcus pyogenes, 32 µg/mL (≈ 79.3 µM); in the series with Haemophilus influenzae, > 64 µg/mL. The compound further had a Retention_time in series [1] of 1.75 min.

At DNA gyrase, `CCNC(=O)Nc1cc(Nc2cccc(C)c2)c(C(=O)Nc2nccs2)cn1` gave an IC50 of 0.098 µM. Further, the MIC with Staphylococcus aureus, with Enterococcus faecalis, with Streptococcus pyogenes and with Haemophilus influenzae was > 64 µg/mL each time. Further, the Retention_time in series [1] amounted to 1.51 min.

The compound `CCNC(=O)Nc1cc(N2CCN(C)CC2)c(C(=O)Nc2cccc(Cl)c2)cn1` displayed a half-inhibitory concentration (IC50) at DNA gyrase of 5.14 µM. In addition, the MIC in the series with Staphylococcus aureus, in the series with Enterococcus faecalis, with Streptococcus pyogenes and in the series with Haemophilus influenzae was > 64 µg/mL throughout. For the same compound, the Retention_time in series [1] was found to be 1.36 min.

For the compound `CCNC(=O)Nc1cc(N2CCN(C)CC2)c(C(=O)Nc2cccnc2)cn1`, the IC50 on DNA gyrase was 5.66 µM. Further, the MIC in the series with Staphylococcus aureus, with Enterococcus faecalis, in the series with Streptococcus pyogenes and against Haemophilus influenzae was > 64 µg/mL throughout. The compound also showed a Retention_time in series [1] of 0.27 min.

At DNA gyrase, `CCNC(=O)Nc1cc(N2CCN(C)CC2)c(C(=O)Nc2cccc(C)c2)cn1` registered an IC50 of 18 µM. Further, the MIC in the series with Staphylococcus aureus, with Enterococcus faecalis, with Streptococcus pyogenes and against Haemophilus influenzae was > 64 µg/mL each time. The Retention_time in series [1] came out at 1.26 min.

For the compound `CCNC(=O)Nc1cc(N2CCN(C)CC2)c(C(=O)Nc2nccs2)cn1`, on DNA gyrase, the IC50 is 33.2 µM. The MIC in the series on Staphylococcus aureus, with Enterococcus faecalis, in the series with Streptococcus pyogenes and against Haemophilus influenzae was > 64 µg/mL each time. Further, the Retention_time in series [1] was found to be 1.18 min.

The compound `CCNC(=O)Nc1cc(-n2ccnc2)c(C(=O)Nc2cccc(Cl)c2)cn1` returned an IC50 on DNA gyrase of 0.55 µM. Moreover, the MIC against Staphylococcus aureus was > 64 µg/mL; against Enterococcus faecalis, 32 µg/mL (≈ 83.2 µM); in the series on Streptococcus pyogenes, 64 µg/mL (≈ 166 µM); with Haemophilus influenzae, > 64 µg/mL. In addition, the Retention_time in series [1] turned out to be 1.44 min.

Consider `CCNC(=O)Nc1cc(-c2cccnc2)c(C(=O)Nc2nccs2)cn1`, for which the IC50 against DNA gyrase was 0.56 µM. The MIC against Staphylococcus aureus is > 64 µg/mL; in the series on Enterococcus faecalis, 64 µg/mL (≈ 174 µM); in the series on Streptococcus pyogenes, 64 µg/mL (≈ 174 µM); against Haemophilus influenzae it was > 64 µg/mL. Further, the Retention_time in series [1] worked out at 1.36 min.

For the compound `CCNC(=O)Nc1cc(-c2cccnc2)c(C(=O)Nc2cccnc2)cn1`, at DNA gyrase, half-maximal inhibition (IC50) required 1.13 µM. Besides, the MIC against Staphylococcus aureus was > 64 µg/mL; against Enterococcus faecalis, 64 µg/mL (≈ 177 µM); with Streptococcus pyogenes it was 64 µg/mL (≈ 177 µM); against Haemophilus influenzae, > 64 µg/mL. Also, the Retention_time in series [1] is listed as 1.12 min.

For the compound `CCNC(=O)Nc1cc(-c2cccnc2)c(C(=O)Nc2cccc(Cl)c2)cn1`, on DNA gyrase, the IC50 came to 3.02 µM. In addition, the MIC against Staphylococcus aureus was > 64 µg/mL; in the series with Enterococcus faecalis, 64 µg/mL (≈ 162 µM); in the series with Streptococcus pyogenes, 64 µg/mL (≈ 162 µM); against Haemophilus influenzae, > 64 µg/mL. This compound showed a Retention_time in series [1] of 1.6 min.

On DNA gyrase, `CCNC(=O)Nc1cc(-c2cccnc2)c(C(=O)Nc2cccc(C)c2)cn1` yielded an IC50 of 7.27 µM. For the same compound, the MIC is > 64 µg/mL against Staphylococcus aureus, 64 µg/mL (≈ 170 µM) in the series with Enterococcus faecalis, > 64 µg/mL with Streptococcus pyogenes and > 64 µg/mL against Haemophilus influenzae. In addition, the Retention_time in series [1] is listed as 1.51 min.

As for `CCNC(=O)Nc1cc(-c2ccccc2)c(C(=O)Nc2cccc(Cl)c2)cn1`, at DNA gyrase, the midpoint of inhibition, the IC50, lay at 0.81 µM. In addition, the MIC was > 64 µg/mL in the series on Staphylococcus aureus, 4 µg/mL (≈ 10.1 µM) against Enterococcus faecalis, > 64 µg/mL with Streptococcus pyogenes and > 64 µg/mL with Haemophilus influenzae. This compound returned a Retention_time in series [1] of 1.88 min.

Turning to `CCNC(=O)Nc1cc(NC2CCCCC2)c(C(=O)Nc2cccc(C)c2)cn1`, at DNA gyrase, the half-maximal inhibitory concentration (IC50) came out at 2.12 µM. Further, the MIC in the series on Staphylococcus aureus, with Enterococcus faecalis, with Streptococcus pyogenes and against Haemophilus influenzae was > 64 µg/mL throughout. For the same compound, the Retention_time in series [1] came out at 1.7 min.

For `CCNC(=O)Nc1cc(NCc2cccnc2)c(C(=O)Nc2cccnc2)cn1`, the IC50 against DNA gyrase was determined as 0.66 µM. Also, the MIC in the series on Staphylococcus aureus was > 64 µg/mL; in the series on Enterococcus faecalis it was 8 µg/mL (≈ 20.4 µM); against Streptococcus pyogenes, 8 µg/mL (≈ 20.4 µM); with Haemophilus influenzae it was > 64 µg/mL. The compound also had a Retention_time in series [1] of 1.23 min.

Turning to `CCNC(=O)Nc1cc(NCc2cccnc2)c(C(=O)Nc2ccccc2)cn1`, the IC50 at DNA gyrase was found to be 4.81 µM. The MIC in the series with Staphylococcus aureus was > 64 µg/mL; in the series with Enterococcus faecalis, 2 µg/mL (≈ 5.12 µM); against Streptococcus pyogenes, 8 µg/mL (≈ 20.5 µM); against Haemophilus influenzae, > 64 µg/mL. Moreover, the Retention_time in series [1] was found to be 1.3 min.

For `CCNC(=O)Nc1cc(Nc2ccccc2)c(C(=O)Nc2ccc(-n3cncn3)nc2)cn1`, at DNA gyrase, the IC50 is 0.15 µM. For the same compound, the MIC with Staphylococcus aureus was > 16 µg/mL; against Enterococcus faecalis, 0.25 µg/mL (≈ 0.564 µM); with Streptococcus pyogenes, > 16 µg/mL; in the series with Haemophilus influenzae it was > 64 µg/mL. In series [1], this compound gave a Retention_time of 1.54 min.

On DNA gyrase, `CCNC(=O)Nc1cc(Nc2ccccc2)c(C(=O)NCc2cccnc2)cn1` came in with an IC50 of 2 µM. In addition, the MIC was > 16 µg/mL in the series on Staphylococcus aureus, 0.5 µg/mL (≈ 1.28 µM) with Enterococcus faecalis, 1 µg/mL (≈ 2.56 µM) against Streptococcus pyogenes and > 64 µg/mL against Haemophilus influenzae. This compound also yielded a Retention_time in series [1] of 1.24 min.

With `CCNC(=O)Nc1cc(Oc2ccccc2)c(C(=O)Nc2ccccc2)cn1`, on DNA gyrase, it took 4.9 µM to reach half-maximal inhibition (IC50). The MIC against Staphylococcus aureus is > 16 µg/mL; against Enterococcus faecalis, > 16 µg/mL; with Streptococcus pyogenes, > 16 µg/mL; against Haemophilus influenzae it was > 64 µg/mL. Moreover, the Retention_time in series [1] turned out to be 1.93 min.

Turning to `CCNC(=O)Nc1cc(Nc2cccnc2)c(C(=O)Nc2cccnc2)cn1`, inhibition on DNA gyrase was half-maximal at 0.093 µM (IC50). The MIC in the series with Staphylococcus aureus is 8 µg/mL (≈ 21.2 µM); against Enterococcus faecalis, 0.5 µg/mL (≈ 1.32 µM); with Streptococcus pyogenes, 1 µg/mL (≈ 2.65 µM); with Haemophilus influenzae it was > 64 µg/mL. In addition, in series [1], the Retention_time is 1.38 min.

`CCNC(=O)Nc1ccc(C(=O)Nc2ccc3c(C)cc(=O)oc3c2)cn1` gave an IC50 on DNA gyrase of 8.4 µM. Besides, the MIC with Staphylococcus aureus, with Enterococcus faecalis, against Streptococcus pyogenes and in the series on Haemophilus influenzae was > 64 µg/mL in each case. The Retention_time in series [1] worked out at 1.64 min.
